Measured values: ChEMBL document CHEMBL2440062, “New nucleotide-competitive non-nucleoside inhibitors of terminal deoxynucleotidyl transferase: discovery, characterization, and crystal structure in complex with the target” (J Med Chem, 2013)
Activity calls are given as the source filed them. No cut-off for these calls is given here.

test system: HeLa; test: Induction of apoptosis in TdT-deficient human HeLa cells assessed as caspase-3 cleavage by Western blot analysis; format: cell-based
How it was run: (§1)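 1 × 10^6 cells were incubated with or without compound, then lysed in cold buffer (50 mM Tris, 150 mM NaCl, 10 mM EDTA, 1% Triton) with protease inhibitors. Equal protein was run on 8–12% SDS-PAGE and blotted to nitrocellulose. Membranes were probed overnight at 4 °C with antibodies to cyclin E2, cyclin A, p53 or caspase 3, detected by HRP/ECL, and normalized to actin by densitometry.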

Structure (SMILES) | Activity
O=C(/C=C/c1cc(C(=O)c2ccccc2)cn1Cc1ccc(F)cc1)CC(=O)C(=O)O | Non-toxic
CCOC(=O)C(=O)CC(=O)/C=C/c1cc(C(=O)c2ccc(C#N)cc2)c[nH]1 | Non-toxic

test system: MOLT-4; test: Induction of apoptosis in human MOLT4 cells overexpressing TdT assessed as caspase-3 cleavage by Western blot analysis; format: functional, cell-based; how it was run: as §1

Structure (SMILES) | Activity
O=C(/C=C/c1cc(C(=O)c2ccccc2)cn1Cc1ccc(F)cc1)CC(=O)C(=O)O | Active
CCOC(=O)C(=O)CC(=O)/C=C/c1cc(C(=O)c2ccc(C#N)cc2)c[nH]1 | Active

test system: MOLT-4; test: Upregulation of p53 protein expression in human MOLT4 cells overexpressing TdT at IC50 after 30 hrs by Western blot analysis; format: functional, cell-based; how it was run: as §1

Structure (SMILES) | Activity
O=C(/C=C/c1cc(C(=O)c2ccccc2)cn1Cc1ccc(F)cc1)CC(=O)C(=O)O | Active
CCOC(=O)C(=O)CC(=O)/C=C/c1cc(C(=O)c2ccc(C#N)cc2)c[nH]1 | Active

test system: MOLT-4; test: Downregulation of cyclin A protein expression in human MOLT4 cells overexpressing TdT at 30 uM by Western blot analysis; format: functional, cell-based; how it was run: as §1

Structure (SMILES) | Activity
O=C(/C=C/c1cc(C(=O)c2ccccc2)cn1Cc1ccc(F)cc1)CC(=O)C(=O)O | Active

test system: MOLT-4; test: Downregulation of cyclin A protein expression in human MOLT4 cells overexpressing TdT at 30 to 50 uM by Western blot analysis; format: functional, cell-based; how it was run: as §1

Structure (SMILES) | Activity
CCOC(=O)C(=O)CC(=O)/C=C/c1cc(C(=O)c2ccc(C#N)cc2)c[nH]1 | Active

test system: HeLa; test: Cell cycle arrest in TdT-deficient human HeLa cells at 30 uM after 24 hrs by propidium iodide staining-based FACS flow cytometric analysis; format: ADME
How it was run: (§2)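 Cells at 2.5 × 10^5 cells/mL were treated 24 h with compound or vehicle. They were washed in PBS, trypsinized, and stained 30 min at 4 °C in the dark with 0.1% sodium citrate, 0.1% Triton X-100 and propidium iodide. Analysis was by FACScan flow cytometry, giving the percentage of cells in G0/G1, S and G2/M.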

Structure (SMILES) | Activity
O=C(/C=C/c1cc(C(=O)c2ccccc2)cn1Cc1ccc(F)cc1)CC(=O)C(=O)O | Non-toxic
CCOC(=O)C(=O)CC(=O)/C=C/c1cc(C(=O)c2ccc(C#N)cc2)c[nH]1 | Non-toxic

test system: MOLT-4; test: Cell cycle arrest in human MOLT4 cells overexpressing TdT assessed as decrease of cells in G1 phase at 30 uM after 24 hrs by propidium iodide staining-based FACS flow cytometric analysis relative to vehicle-treated control; format: functional; design: scale not given: the % may be the effect or the level left; how it was run: as §2

Structure (SMILES) | Activity
O=C(/C=C/c1cc(C(=O)c2ccccc2)cn1Cc1ccc(F)cc1)CC(=O)C(=O)O | 30%
CCOC(=O)C(=O)CC(=O)/C=C/c1cc(C(=O)c2ccc(C#N)cc2)c[nH]1 | 30%

test system: MOLT-4; test: Cell cycle arrest in human MOLT4 cells overexpressing TdT assessed as accumulation at S phase at 30 uM after 24 hrs by propidium iodide staining-based FACS flow cytometric analysis relative to vehicle-treated control; format: functional; how it was run: as §2

Structure (SMILES) | Activity
O=C(/C=C/c1cc(C(=O)c2ccccc2)cn1Cc1ccc(F)cc1)CC(=O)C(=O)O | 44%
CCOC(=O)C(=O)CC(=O)/C=C/c1cc(C(=O)c2ccc(C#N)cc2)c[nH]1 | 44%

test system: HeLa; test: Cytotoxicity against TdT-deficient human HeLa cells assessed as growth inhibition after 24 to 48 hrs by MTT assay; format: cell-based
How it was run: (§3)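 MOLT-4 cells were grown in RPMI-1640 and HeLa cells in DMEM, with 10% FCS at 37 °C. Cells were seeded at 10^5 per well, given 24 h to attach, then exposed to compounds (0.1–100 range) for 24 or 48 h. MTT at 1 mg/mL was added for 2 h at 37 °C, formazan was dissolved in DMSO, and absorbance read at 550 nm versus 0.5% DMSO vehicle. IC50 was obtained by regression, in triplicate.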

Structure (SMILES) | IC50
O=C(/C=C/c1cc(C(=O)c2ccccc2)cn1Cc1ccc(F)cc1)CC(=O)C(=O)O | > 40 µM
CCOC(=O)C(=O)CC(=O)/C=C/c1cc(C(=O)c2ccc(C#N)cc2)c[nH]1 | > 40 µM

test system: MOLT-4; test: Cytotoxicity against human MOLT4 cells overexpressing TdT assessed as growth inhibition after 24 to 48 hrs by MTT assay; format: functional, cell-based; how it was run: as §3

Structure (SMILES) | IC50
O=C(/C=C/c1cc(C(=O)c2ccccc2)cn1Cc1ccc(F)cc1)CC(=O)C(=O)O | 9 µM
CCOC(=O)C(=O)CC(=O)/C=C/c1cc(C(=O)c2ccc(C#N)cc2)c[nH]1 | 30 µM

species: Homo sapiens; test: Binding affinity to human TdT/DNA/dNTP ternary complex
How it was run: (§4)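 Association (kon) and dissociation (koff) rates measured for binding to binary enzyme–DNA and ternary enzyme–DNA–dNTP complexes of TdT.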

Structure (SMILES) | inhibition
CCOC(=O)C(=O)CC(=O)/C=C/c1cc(C(=O)c2ccc(C#N)cc2)c[nH]1 | inactive

species: Homo sapiens; test: Binding affinity to human TdT/DNA binary complex; how it was run: as §4

Structure (SMILES) | inhibition
CCOC(=O)C(=O)CC(=O)/C=C/c1cc(C(=O)c2ccc(C#N)cc2)c[nH]1 | Active

biological target: T1, DNA nucleotidylexotransferase (Homo sapiens, UniProt P04053); test: Non-competitive inhibition of human TdT using 3'-OH as substrate
T1 sequence (P04053 whole entry): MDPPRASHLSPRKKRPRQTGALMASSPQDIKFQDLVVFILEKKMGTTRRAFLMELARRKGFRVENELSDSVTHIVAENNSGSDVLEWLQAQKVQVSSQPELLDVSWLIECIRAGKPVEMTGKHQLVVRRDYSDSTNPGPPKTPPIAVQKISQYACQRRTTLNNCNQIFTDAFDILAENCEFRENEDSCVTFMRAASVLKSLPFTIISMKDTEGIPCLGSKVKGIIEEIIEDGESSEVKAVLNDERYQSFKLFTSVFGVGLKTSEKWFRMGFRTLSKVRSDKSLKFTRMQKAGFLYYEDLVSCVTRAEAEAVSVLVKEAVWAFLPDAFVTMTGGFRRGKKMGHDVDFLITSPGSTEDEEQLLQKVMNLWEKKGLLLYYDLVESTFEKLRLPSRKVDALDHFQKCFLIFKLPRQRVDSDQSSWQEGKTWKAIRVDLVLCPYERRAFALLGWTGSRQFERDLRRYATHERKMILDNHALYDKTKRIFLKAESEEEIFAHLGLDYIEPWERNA

Structure (SMILES) | Ki
CCOC(=O)C(=O)CC(=O)/C=C/c1cc(C(=O)c2ccc(C#N)cc2)c[nH]1 | 1.7 µM

biological target: T1, DNA nucleotidylexotransferase; test: Competitive inhibition of human TdT using TTP as substrate
How it was run: (§5)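 TdT was from Trevigen. TCA-precipitated radioactivity was counted. ID50 came from dose–response fitting. For kinetics, DNA or dNTP was varied at increasing inhibitor, and Ki was obtained via Cheng–Prusoff for a competitive model.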

Structure (SMILES) | Ki
CCOC(=O)C(=O)CC(=O)/C=C/c1cc(C(=O)c2ccc(C#N)cc2)c[nH]1 | 1.5 µM

biological target: DNA polymerase beta (Homo sapiens, UniProt P06746); test: Inhibition of human recombinant DNA polymerase beta

Structure (SMILES) | IC50
O=C(/C=C/c1cc(C(=O)c2ccccc2)cn1Cc1ccc(F)cc1)CC(=O)C(=O)O | 40 µM
CCOC(=O)C(=O)CC(=O)/C=C/c1cc(C(=O)c2ccc(C#N)cc2)c[nH]1 | > 40 µM

biological target: T2, DNA polymerase lambda (Homo sapiens) (UniProt Q9UGP5); test: Inhibition of human recombinant full length DNA polymerase lambda TdT-like activity using [3H]dNTP as substrate after 10 mins by scintillation counting analysis
T2 sequence (whole entry): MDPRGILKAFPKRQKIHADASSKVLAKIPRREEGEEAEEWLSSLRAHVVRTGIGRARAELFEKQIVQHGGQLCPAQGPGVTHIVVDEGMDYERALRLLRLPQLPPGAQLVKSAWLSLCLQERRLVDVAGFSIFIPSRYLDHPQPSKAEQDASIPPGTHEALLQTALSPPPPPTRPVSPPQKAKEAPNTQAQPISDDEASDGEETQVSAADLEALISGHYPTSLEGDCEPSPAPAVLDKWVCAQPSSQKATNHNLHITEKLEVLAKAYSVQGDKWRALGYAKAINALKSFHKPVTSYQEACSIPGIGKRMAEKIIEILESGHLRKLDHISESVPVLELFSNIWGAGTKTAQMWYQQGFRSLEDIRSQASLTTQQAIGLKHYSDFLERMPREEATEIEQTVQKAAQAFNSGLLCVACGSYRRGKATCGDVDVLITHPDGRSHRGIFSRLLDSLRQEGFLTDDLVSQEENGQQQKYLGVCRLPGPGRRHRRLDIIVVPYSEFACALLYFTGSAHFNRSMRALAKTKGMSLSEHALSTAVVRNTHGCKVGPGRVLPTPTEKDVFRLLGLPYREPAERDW
How it was run: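 Full-length recombinant human pol λ (>90% pure) was tested for template-independent activity. Acid-insoluble radioactivity was counted, and ID50 came from dose–response fitting.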

Structure (SMILES) | ID50
O=C(/C=C/c1cc(C(=O)c2ccccc2)cn1Cc1ccc(F)cc1)CC(=O)C(=O)O | > 40 µM
CCOC(=O)C(=O)CC(=O)/C=C/c1cc(C(=O)c2ccc(C#N)cc2)c[nH]1 | > 40 µM

biological target: T2, DNA polymerase lambda (Homo sapiens); test: Inhibition of human recombinant full length DNA polymerase lambda using [3H]dTTP as substrate and 10 poly(dA)/oligo(dT) as template-primer after 15 mins by scintillation counting analysis
How it was run: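 Recombinant full-length human pol λ at 50 nM was assayed with 0.2 μM poly(dA)/oligo(dT)10:1 (3′-OH ends) and 5 μM [3H]dTTP (5 Ci/mmol). Incubation was 15 min at 37 °C. TCA precipitates were scintillation counted.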

Structure (SMILES) | ID50
O=C(/C=C/c1cc(C(=O)c2ccccc2)cn1Cc1ccc(F)cc1)CC(=O)C(=O)O | > 40 µM
CCOC(=O)C(=O)CC(=O)/C=C/c1cc(C(=O)c2ccc(C#N)cc2)c[nH]1 | > 40 µM

biological target: T1, DNA nucleotidylexotransferase; test: Inhibition of human recombinant TdT using [3H]dNTP as substrate after 10 mins by scintillation counting analysis; how it was run: as §5

Structure (SMILES) | ID50
O=C(/C=C/c1cc(C(=O)c2ccccc2)cn1Cc1ccc(F)cc1)CC(=O)C(=O)O | 9.5 µM
CCOC(=O)C(=O)CC(=O)/C=C/c1cc(C(=O)c2ccc(C#N)cc2)c[nH]1 | 4.7 µM
